Screening data deposited in PubChem BioAssay by several laboratories.
HCT116 PTEN-null: growth suppressors of cells with PTEN tumor suppressor deletion; HCT116 PTEN-null viability, CellTiter-Glo, 60 h; hits give low values; viability, % at 10 µM; 140,000 compounds, 1.2% hits; AID 827;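 active = viability at or below a set limit, 4 SD under the median of all tested compounds, cut at about 3.7% in these data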;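 note: PTEN knockout HCT116 line with beta catenin targeted HCT116 as companion control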
Cav32 inh: blocks human Cav3.2 T-type calcium channel; Cav3.2-expressing cells, Fluo-4 calcium fluorescence FDSS; hits give low values; O95180; 100,000 compounds, 4% hits; B-score at 10 µM;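 active = single-dose well whose peak fluorescence ratio is a statistical outlier from its plate by either plate-standardised score or position-corrected B-score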
Lung fibro prol: blocks proliferation of human lung fibroblasts. AID 719. 85,000 compounds, 1.1% hits. viability, % at 10 µM. LL 47 human lung fibroblast viability, ATP luminescence; hits give low values;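 active = viability at or below 50% in the single dose screen; inactive = viability above 50%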;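 note: compound exposure lasted 72 h before the ATP readout; 100% = median luminescence of untreated cell-only wells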
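test system = LL 47 human lung fibroblasts | amount = 1,150 fibroblasts seeded per well | medium = 15% FBS in IMEM | times = overnight cell rest, 72 h compound treatment at 37 °C | measured by = CellTiter-Glo luminescence measuring cellular ATP | read-out = viability percentage against median untreated-cell control | benchmarks = cell-only wells, no compound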
H69AR inhibit: blocks growth of human H69AR lung tumor cells; 85,000 compounds, 6% hits; H69AR lung tumor viability, ATP luminescence, 72 h; hits give low values; AID 598; viability, % at 10 µM;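 active = viability at or below 40%; inactive = viability above 40%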;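 note: multidrug resistant small cell line overexpressing MRP-1 efflux transporter; 100% = mean luminescence of untreated control wells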
HCT116 bCat-KO: beta-catenin-lacking colon tumor cell growth suppression | HCT116 beta-catenin knockout viability, CellTiter-Glo, 60 h; hits give low values | AID 818 | 140,000 compounds, 1.5% hits | viability, % at 10 µM;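 active = viability at or under a set limit, the compound median less 4 SD, cut at about 6% in these data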;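 note: 0% = Hyamine 1622 control at 20 µM and 100% = untreated cell control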
HUVEC inhibit: blocks proliferation of human endothelial cells | HUVEC proliferation, CellTiter-Glo luminescence, 72 h; hits give low values | viability, % at 10 µM (by protocol) | 86,000 compounds, 1.1% hits;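 active = viability at or below 30%; inactive = viability above 30%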;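 note: 100% = median luminescence of DMSO-only cell control wells on each plate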
Active calls of the source: *. A selection: hits, their analogues and other compounds. The true share with any hit is near 7.1%.

What do the screens show for `CCOC(=O)c1nnc(-c2ccccc2)nc1Oc1ccc(Cl)cc1`?
HCT116 PTEN-null: 31; HCT116 bCat-KO: 25

What do the screens show for `CCOC(=O)C1=C(CNCCc2ccc(Cl)cc2)NC(=O)NC1c1ccc2c(c1)OCO2` (centres undefined)?
HCT116 PTEN-null: 62; Cav32 inh: -4.6*; Lung fibro prol: 95; H69AR inhibit: 108; HCT116 bCat-KO: 59; HUVEC inhibit: 94

Results for Cc1ccc(S(=O)(=O)N2CCCN(S(=O)(=O)c3ccc(C(F)(F)F)cc3)CC2)cc1 ?
HCT116 PTEN-null: 18; Cav32 inh: -0.044; Lung fibro prol: 49*; H69AR inhibit: 48; HCT116 bCat-KO: 10; HUVEC inhibit: 60

How did CCn1c(-c2ccccc2Cl)nn(CC(=O)NCCc2ccccc2)c1=S do in these assays?
HCT116 PTEN-null: 79; HCT116 bCat-KO: 97

Results for Cc1ccc(SCCCCN2CCNCC2)cc1 ?
HCT116 PTEN-null: 83; HCT116 bCat-KO: 84

How did O=C(Nc1ccc2c(c1)OCO2)C(c1ccc(Cl)cc1)N1CCN(C(=O)c2ccco2)CC1 (centres undefined) do in these assays?
HCT116 PTEN-null: 75; Cav32 inh: -4.3*; Lung fibro prol: 102; H69AR inhibit: 94; HCT116 bCat-KO: 70; HUVEC inhibit: 97

Results for CCOC(=O)c1sc(NC(=O)COC(=O)C(CCSC)NC(C)=O)nc1C (centres undefined) ?
HCT116 PTEN-null: 91; HCT116 bCat-KO: 89

How did COc1ccc(N(C)C2=NS(=O)(=O)c3ccccc32)cc1 do in these assays?
HCT116 PTEN-null: 24; Cav32 inh: 0.09; Lung fibro prol: 66; H69AR inhibit: 17*; HCT116 bCat-KO: 23; HUVEC inhibit: 59

Results for COc1ccc(C2C(C#N)=C(N)Oc3cc(O)ccc32)cc1OC (centres undefined) ?
HCT116 PTEN-null: 93; Cav32 inh: 0.12; Lung fibro prol: 103; H69AR inhibit: 85; HCT116 bCat-KO: 95; HUVEC inhibit: 92

What do the screens show for `O=C(CCCCn1c(=O)c2ccccc2n(CC(=O)Nc2ccc(F)cc2)c1=O)NCc1ccco1`?
HCT116 PTEN-null: 95; Cav32 inh: 0.66; Lung fibro prol: 94; H69AR inhibit: 89; HCT116 bCat-KO: 80; HUVEC inhibit: 85

What do the screens show for `CCn1c2ccccc2c2cc(CN3CCN(S(=O)(=O)Cc4ccccc4)CC3)ccc21`?
HCT116 PTEN-null: 88; HCT116 bCat-KO: 87

How did CCN(CC)S(=O)(=O)c1ccc(Cc2ncc(C(F)(F)F)cc2Cl)s1 do in these assays?
HCT116 PTEN-null: 72; Cav32 inh: -3.7*; Lung fibro prol: 94; H69AR inhibit: 79; HCT116 bCat-KO: 69; HUVEC inhibit: 108

Results for Cn1c(=O)c2c(nc(CN3CCN(c4ccccc4)CC3)n2Cc2ccccc2Cl)n(C)c1=O ?
HCT116 PTEN-null: 52; Cav32 inh: 0.018; Lung fibro prol: 84; H69AR inhibit: 24*; HCT116 bCat-KO: 71; HUVEC inhibit: 75

Results for O=C(CCN1CCN(c2ccccc2F)CC1)c1ccc(Br)cc1 ?
HCT116 PTEN-null: 62; Cav32 inh: 0.91; Lung fibro prol: 86; H69AR inhibit: 7.7*; HCT116 bCat-KO: 73; HUVEC inhibit: 70

What do the screens show for `Cc1ccc(S(=O)(=O)ON2C(=O)c3ccccc3C2=O)c(C)c1`?
HCT116 PTEN-null: 93; HCT116 bCat-KO: 86

What do the screens show for `O=C(N/N=C/C=C/c1ccccc1)C1CC1c1ccccc1` (centres undefined)?
HCT116 PTEN-null: 94; Lung fibro prol: 74; H69AR inhibit: 26*; HCT116 bCat-KO: 90; HUVEC inhibit: 90

How did COc1ccc(C(C)(C)C)cc1NC(=O)Nc1ccc2c(c1)OCO2 do in these assays?
HCT116 PTEN-null: 45; Lung fibro prol: 98; H69AR inhibit: 22*; HCT116 bCat-KO: 47; HUVEC inhibit: 60

How did Cn1c(=N)n(CC(O)c2ccco2)c2ccccc21 (centres undefined) do in these assays?
HCT116 PTEN-null: 89; Cav32 inh: -0.077; H69AR inhibit: 102; HCT116 bCat-KO: 92; HUVEC inhibit: 99

How did Cc1ccc(-n2c(C)cc(C3N=C(N)Nc4nc5ccccc5n43)c2C)c(C)c1 (centres undefined) do in these assays?
HCT116 PTEN-null: 5; Cav32 inh: -3.4; Lung fibro prol: 72; H69AR inhibit: 33*; HCT116 bCat-KO: 9; HUVEC inhibit: 16*

What do the screens show for `O=C(O)c1ccc(NC(CSCc2ccccc2F)C(=O)O)c([N+](=O)[O-])c1` (centres undefined)?
HCT116 PTEN-null: 94; HCT116 bCat-KO: 90

What do the screens show for `COCCN1C(=O)N[C@@H](CCc2ccccc2)[C@H](C(=O)OC)[C@H]1C`?
Cav32 inh: 1.1

Results for CCC(=O)Nc1nonc1-c1nc2ccccc2n1Cc1cccc2ccccc12 ?
HCT116 PTEN-null: 13; Cav32 inh: -3.4; Lung fibro prol: 51; H69AR inhibit: 24*; HCT116 bCat-KO: 13; HUVEC inhibit: 51

Results for CCc1cccc(NC(=O)CS(=O)Cc2nc(-c3ccc(C)cc3)oc2C)c1 (centres undefined) ?
HCT116 PTEN-null: 79; Cav32 inh: -6.7*; Lung fibro prol: 99; H69AR inhibit: 98; HCT116 bCat-KO: 89; HUVEC inhibit: 93

How did C#CCn1cc(C=C2C(=O)c3ccccc3C2=O)c2ccccc21 do in these assays?
HCT116 PTEN-null: 77; HCT116 bCat-KO: 79

How did O=C(Cc1ccc(Cl)cc1)Oc1cccc2cccnc12 do in these assays?
HCT116 PTEN-null: 3.0*; HCT116 bCat-KO: 4.2*

How did O=C(NNS(=O)(=O)c1ccccc1[N+](=O)[O-])c1cccc([N+](=O)[O-])c1 do in these assays?
HCT116 PTEN-null: 95; HCT116 bCat-KO: 86

What do the screens show for `CCS(=O)(=O)N1CCN(c2ccc(Cl)cc2[N+](=O)[O-])CC1`?
HCT116 PTEN-null: 91; HCT116 bCat-KO: 90

Results for C/C(Cl)=C/Cn1c(N2CCCC2)nc2c1c(=O)n(C)c(=O)n2C ?
HCT116 PTEN-null: 91; Cav32 inh: 2.5; Lung fibro prol: 86; H69AR inhibit: 33*; HCT116 bCat-KO: 86; HUVEC inhibit: 92

What do the screens show for `CCOC(=O)c1cnc(-n2nc(C)cc2C)nc1NC`?
HCT116 PTEN-null: 87; Cav32 inh: 0.19; Lung fibro prol: 104; H69AR inhibit: 95; HCT116 bCat-KO: 79; HUVEC inhibit: 113

What do the screens show for `O=S(=O)(NCc1ccccc1)c1ccc(S(=O)(=O)N(Cc2ccccn2)C2CCCC2)cc1`?
HCT116 PTEN-null: 77; Cav32 inh: -4.1*; Lung fibro prol: 94; H69AR inhibit: 72; HCT116 bCat-KO: 79; HUVEC inhibit: 80

Results for COc1ccc(NC(=O)CSc2nnc(C3CC3)n2-c2ccccc2)cc1 ?
HCT116 PTEN-null: 96; Cav32 inh: 0.44; Lung fibro prol: 95; H69AR inhibit: 94; HCT116 bCat-KO: 92; HUVEC inhibit: 91

What do the screens show for `Nc1cccc(-n2nnnc2CN2CCOCC2)c1`?
HCT116 PTEN-null: 102; HCT116 bCat-KO: 91
